Assay outcomes as filed in PubChem BioAssay.
Rows were chosen to be rich in hits. Some 1.9% of all compounds tested hit in one or more screens of this group.
CHRM4 agonist: CHRM4 agonism in calcium assay. AID 624127. P08173. activation, % at 3 µM. actives 0.14% (n = 360,000). CHO-K1 hM4/Gqi5, Fluo-8 calcium fluorescence; vehicle 0%, full acetylcholine response 100%;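 active = activation above the run mean over all test wells plus 3 SD, cut at about 32% in these data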;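 note: peak over basal fluorescence ratio per well then scaled between controls; 0% = DMSO wells and 100% = acetylcholine at EC100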
Target sequence (P08173 whole entry, looked up): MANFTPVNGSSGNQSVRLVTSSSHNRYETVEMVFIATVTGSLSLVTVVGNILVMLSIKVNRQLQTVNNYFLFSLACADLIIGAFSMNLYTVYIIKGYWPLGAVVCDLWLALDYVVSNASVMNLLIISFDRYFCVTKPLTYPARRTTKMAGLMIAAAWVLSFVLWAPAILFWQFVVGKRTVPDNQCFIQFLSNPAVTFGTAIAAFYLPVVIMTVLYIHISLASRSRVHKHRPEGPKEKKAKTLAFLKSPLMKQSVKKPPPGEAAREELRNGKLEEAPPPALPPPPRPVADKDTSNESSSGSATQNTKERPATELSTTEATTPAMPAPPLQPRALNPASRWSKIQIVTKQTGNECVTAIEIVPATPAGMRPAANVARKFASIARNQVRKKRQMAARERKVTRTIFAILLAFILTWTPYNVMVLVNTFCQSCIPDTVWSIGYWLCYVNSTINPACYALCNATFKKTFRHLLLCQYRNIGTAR
M4 antag: blocks acetylcholine activation of human M4 receptor | P08173 | CHO-hM4 cells, ACh EC80, Fluo-8 calcium fluorescence | inhibition, % at 3 µM | actives 0.73% (n = 360,000) | AID 624125;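 active = inhibition above its plate's cutoff, the mean inhibition of sample wells plus 3 SD, cut at about 27% in these data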;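 note: 0% = acetylcholine EC80 with DMSO and 100% = DMSO without agonist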
M5 ag: agonists of human muscarinic M5 receptor (CHRM5) | P08912 | CHO-K1 hM5 cells, Fluo-8 calcium fluorescence; 0% DMSO wells, 100% maximal acetylcholine response | activation, % at 3 µM | actives 0.19% (n = 360,000);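 active = activation above the run's mean over test compounds plus 3 SD, cut at about 23% in these data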;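 note: signal is peak over basal fluorescence ratio across the kinetic read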
CHRM4 PAM: potentiates acetylcholine response at human M4 receptor; actives 0.4% (n = 360,000); P08173; CHO-K1 hM4/Gqi5, Fluo-8 calcium fluorescence, ACh EC20; 0% = ACh EC20, 100% = maximal ACh; activation, % at 3 µM;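 active = activation above its plate's cutoff, the mean activation of sample wells plus 3 SD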
CHRM5 PAM: positive allosteric modulators of human muscarinic M5 receptor | P08912 | CHO-K1 hM5, Fluo-8 calcium, ACh EC20 PAM; 0% = ACh EC20, 100% = ACh EC100 | activation, % at 3 µM | actives 0.3% (n = 360,000);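 active = activation above the run cutoff, the mean activation of all test compounds plus 3 SD, cut at about 18% in these data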
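Assay system: CHO-K1 hM5 cells. Also added: acetylcholine at EC20 concentration, added after compound. Dosing: 3 µM, single dose. Times: compound preincubation 140 s before EC20 acetylcholine addition. Signal: Fluo-8 calcium fluorescence. Measure: % activation relative to EC20 and EC100 ACh responses. Repeats: singlicate, one well per test compound.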
M5 antag: blocks acetylcholine activation of human M5 receptor; CHO-hM5 cells, Fluo-8 calcium fluorescence, ACh EC80; inhibition, % at 3 µM; actives 0.59% (n = 360,000);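 active = inhibition above a per-plate cutoff, the mean of that plate's test compounds plus 3 SD, cut at about 27% in these data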;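 note: 0% = acetylcholine EC80 with DMSO and 100% = DMSO without agonist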
* marks the source's active call; other numbers are inactive results.

SMILES | CHRM4 agonist | M4 antag | M5 ag | CHRM4 PAM | CHRM5 PAM | M5 antag
CCCc1cc(=O)n2[nH]c(NCc3c(Cl)cccc3Cl)nc2n1 | 0 | 14 | -8 | -1 | 3 | -2
CCCCc1nnc(NC(=O)c2ccc3[nH]c(=O)c(=O)[nH]c3c2)s1 | -1 | 2 | -1 | 2 | 4 | -5
CC(Oc1ccccc1)c1ccnn1S(=O)(=O)c1ccccc1 (stereo unspecified) | -2 | -3 | -15 | 12 | 20* | 1
COc1cccc(NC(=O)c2nc(S(C)(=O)=O)ncc2Cl)c1 | -1 | 36* | -2 | -3 | -3 | 18
CC(=NNC(=S)N1CCN(c2ccccn2)CC1)c1nccs1 | 4 | 43* | -7 | -5 | -21 | 29*
O=C(NCCCCCCNC(=O)c1ccccc1O)c1ccccc1O | 22 | 9 | 6 | -16 | -19 | 28*
Cc1cc(C(=O)N2CCN(S(=O)(=O)c3ccc(C)c(C)c3)CC2)no1 | 1 | 0 | -1 | 0 | 0 | -3
CC(=O)c1sc2nc(-c3ccc(C)cc3)c3c(c2c1N)CCCC3 | -1 | -3 | -2 | -12 | -2 | 4
CC(NS(=O)(=O)OCC(Cl)(Cl)Cl)c1ccc(C(C)(C)C)cc1 (stereo unspecified) | 4 | 45* | -11 | -13 | -25 | 15
O=c1c2cccnc2n(-c2ccccc2)n1Cc1ccc(Cl)cc1 | 0 | -2 | -2 | 22* | -3 | 3
Cc1cc(C)n(CCCNC(=O)c2ccc3c(c2)NC(=O)CS3)n1 | 1 | -4 | -12 | 6 | 25* | 2
O=C1NC(=O)C2(N1)C(=O)c1cccc3cccc2c13 (stereo unspecified) | 161* | 29* | 36* | -17 | -9 | 17
NC(=O)C12CCCC(Br)(CCC1)C2 | 0 | 5 | -1 | -23 | -1 | 5
Cc1sc2ncnc(NCC(c3ccco3)N3CCCC3)c2c1C (stereo unspecified) | 2 | 40* | -7 | -23 | -21 | 15
COc1ccc(NS(=O)(=O)c2ccc(N3CCCC3=O)cc2)cn1 | 21 | 13 | 3 | -17 | -20 | 28*
CCOc1ccccc1NC(=O)c1cc(C(=O)Nc2ccccc2OCC)cc(N2C(=O)CCC2=O)c1 | 9 | 3 | -1 | -9 | -17 | 29*
CC(C)N(C(=O)C1CC(=O)OC12CCCCC2)C(C)C (stereo unspecified) | 1 | 30* | -1 | 21 | 10 | 5
O=C(Nc1cccc(Cl)c1)Nc1csc([N+](=O)[O-])c1 | 15 | 19 | 2 | 6 | -26 | 28*
Cc1cc(C)n(CC(=O)c2ccc(Br)cc2)c(=O)c1C#N | 4 | 3 | -1 | -3 | -5 | -7
C=CCNC(=O)c1c(Br)cnn1-c1ccc(C)cc1 | 1 | 3 | -3 | 2 | 5 | -2
Cc1ccc2c(c1)[C@H]1[C@H](CO2)[C@H](c2ccccc2)[C@]2(C)C(=O)Nc3ccccc3C(=O)N12 | 1 | 60* | -7 | -14 | -34 | 21
O=C(O)Cc1cn(Cc2cccc(Cl)c2)c2ccccc12 | 3 | -2 | -2 | 26* | 2 | 4
CCN1C(=O)/C(=C/c2ccc(N3CCCC3)cc2)NC1=S | 58* | 37* | 97* | -17 | -21 | 59*
Cc1ccn2c(NCc3ccccc3)c(-c3cccs3)nc2c1 | 2 | -18 | -10 | 20* | 1 | -12
COc1cccc(NC(=O)CN(C)C(=O)CSc2ccc3c(c2)OCCO3)c1 | 5 | 1 | 3 | 6 | -2 | 18
SMILES | CHRM4 agonist | M4 antag | M5 ag | CHRM4 PAM | CHRM5 PAM | M5 antag
CSC[C@H]1CN(CCc2ccccc2)C(=O)[C@@H]1CC(=O)Nc1ccc(Br)cc1 | 6 | 0 | 0 | -6 | -2 | -4
COc1ccc(S(=O)(=O)N(CC(=O)NCc2ccncc2)c2ccc(C)cc2)cc1OC | 2 | -3 | -2 | -4 | -1 | 5
CCN(CC)CCOC(c1ccccc1)c1ccc(C)cc1 (stereo unspecified) | 2 | 43* | -8 | -17 | -19 | 75*
NC(=O)CCN1CCN(Cc2nc(C(c3ccccc3)c3ccccc3)no2)CC1 | 0 | 21 | -13 | -19 | -20 | 15
COc1cccc(NC(=O)COC(=O)c2c3c(nc4ccccc24)CCC(C)C3)c1 (stereo unspecified) | 6 | 41* | -4 | -12 | -22 | 26
CC1=C(C)C(=O)C(N2CCOCC2)=CC1=O | 2 | 2 | 7 | 9 | 21* | 12
Cc1c(OCc2ccccc2)c(=O)ccn1Cc1ccc(Cl)cc1 | 0 | 0 | -4 | 4 | -8 | 1
CCCCn1c(N)c(N(CC)C(=O)c2ccc(Cl)c(Cl)c2)c(=O)[nH]c1=O | 0 | 3 | -3 | -4 | -8 | 28*
CCNC(=O)N(C)c1c(CC)nc2ccc(C(=O)Nc3cccc(OCC(=O)N(C)C)c3)cn12 | 0 | -3 | 2 | -1 | -9 | 19
COc1cc(NC(=O)C(C)(C)C)c(C(=O)OCC(=O)Nc2cc(C)on2)cc1OC | 0 | 6 | 1 | -5 | -2 | 7
COc1ccc(C(=O)C2CCCN(C3Cc4ccccc4C3)C2)cc1OC (stereo unspecified) | 1 | 29* | -10 | -18 | -11 | 11
C=CCNC(=O)CN1C2CCCC1CC(NC(=O)c1ccccc1C)C2 (stereo unspecified) | 1 | 3 | -1 | 10 | 0 | 0
Cc1ccc(CN2CCNC(=O)C2CC(=O)NC2CCCCCC2)cc1 (stereo unspecified) | 0 | 0 | -5 | 2 | 0 | 15
O=C(Nc1ccccc1)NN(C(=O)CCl)c1ccccc1 | 3 | 4 | 0 | 1 | 0 | -4
CCN(C[C@H]1N[C@@](C)(C(=O)OC)[C@H]2C(=O)N(C)C(=O)[C@@H]12)S(=O)(=O)c1ccc(-c2ccccc2)cc1 | 3 | -22 | -1 | 1 | -1 | -7
